Screening results from PubChem BioAssay.
Rpn11 block = Rpn11 (human) deubiquitinase inhibition. O00487. inhibition, % at 20 µM. AID 588493. human 26S proteasome, Ub4-pepOG fluorescence polarization; 20S core pre-blocked with epoxomicin. hit rate 0.59% among 360,000;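 active = inhibition at 20 µM, scaled to each plate's controls, above about 33%, limit read from the data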
TPT1 inhibitor = blocks Candida albicans tRNA 2'-phosphotransferase | recombinant caTPT1, FP RNA substrate dephosphorylation | inhibition, % at 5 µM | hit rate 0.81% among 300,000 | AID 1962;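 active = inhibition above the mean of all tested compounds plus 3 SD, set per screening campaign, cut at about 24% in these data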
HNF4A DNA FP = change in binding of human HNF4 alpha to DNA. P41235. HNF4a-FITC DNA binding, fluorescence polarization, 1 h. activity change, % at 10 µM. hit rate 0.3% among 360,000. AID 1224865; in the data active = activity change above about 30%, passing the limit was not always enough
PP1 inh = blocks human PP1-alpha phosphatase, a PP5 counter-screen; purified PP1alpha, OMFP fluorescence; hit rate 0.9% among 320,000; AID 2235; inhibition, % at 6.7 µM; P62136;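 active = inhibition above the mean inhibition of all tested compounds plus 3 SD, computed separately for each screening campaign, cut at about 15% in these data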
NadD block = NadD (S. aureus) enzyme inhibition; purified NadD enzyme, colorimetric absorbance read-out; inhibition, % at 20 µM; hit rate 0.78% among 360,000; in the data active = inhibition above about 26%
CSN deneddyl inh = blocks human CSN-mediated cullin deneddylation. inhibition, % at 12.5 µM. hit rate 0.38% among 360,000. AID 651999. Purified CSN, SCF-Nedd8-OG deneddylation, fluorescence polarization. Q92905;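 active = pattern-corrected inhibition above about 35%, with an unprinted fluorescence ratio check between 0.5 and 1.5, limit read from the data, passing the limit was not always enough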
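Test system: Human Csn5 produced in HEK293T cells | Compound: 12.5 µM single point | Times: 90 min, room temperature | Signal: Fluorescence polarization readout | Read-out basis: % inhibition of substrate cleavage by Csn5 | Controls: no-enzyme wells high, enzyme-with-substrate wells low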
PP1 inh confirm = human PP1 phosphatase inhibition, confirmation; hit rate 52% among 1,900; shares compounds with PP1 inh; inhibition, % at 6.7 µM; purified PP1alpha, OMFP substrate fluorescence;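 active = mean PP1 inhibition above a set limit taken from the earlier primary screen, cut at about 15% in these data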
PP5 inh counter = inhibits human PP5 phosphatase in PP1 counter-screen | shares compounds with PP1 inh | purified PP5c, OMFP fluorescence | inhibition, % at 6.7 µM | hit rate 4% among 1,900;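 active = mean PP5 inhibition over triplicate wells above about 9.5% taken from the earlier PP1 screen, limit read from the data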
Target sequence (P53041 whole entry, looked up): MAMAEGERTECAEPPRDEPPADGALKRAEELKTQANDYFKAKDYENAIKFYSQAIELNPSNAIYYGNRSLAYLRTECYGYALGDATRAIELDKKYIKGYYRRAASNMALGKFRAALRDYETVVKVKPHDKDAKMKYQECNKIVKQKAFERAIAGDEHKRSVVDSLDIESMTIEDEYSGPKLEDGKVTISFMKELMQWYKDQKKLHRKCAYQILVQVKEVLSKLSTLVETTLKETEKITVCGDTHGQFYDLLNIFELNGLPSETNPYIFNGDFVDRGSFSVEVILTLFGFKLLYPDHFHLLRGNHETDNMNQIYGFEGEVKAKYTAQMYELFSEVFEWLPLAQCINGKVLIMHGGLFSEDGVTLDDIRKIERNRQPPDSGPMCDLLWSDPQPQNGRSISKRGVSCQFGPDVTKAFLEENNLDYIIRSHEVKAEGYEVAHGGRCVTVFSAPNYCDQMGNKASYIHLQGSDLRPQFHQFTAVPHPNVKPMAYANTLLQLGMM
Each line names hits and unclear results; the compound was inactive in the other large screens (follow-up assays come after a bar, where shown). Only some compounds are listed: those with a hit (about 2.7% of all), similar ones and a draw of the others.

COc1cccc(-c2nnc(NC(=O)c3ccc(Cl)s3)o2)c1	PP1 inh 22 | PP1 inh confirm 25 | PP5 inh counter inactive
CC(C)(CS(=O)(=O)[O-])NC(=O)CC[N+](C)(C)CCO	PP1 inh 70 | PP1 inh confirm 56 | PP5 inh counter inactive
NC(=O)c1sc2nc3c(c(-c4ccco4)c2c1N)CCC3	none
CCc1ccc(N2C(=O)Cc3c2nc(N)c(C#N)c3N)cc1	none
O=C1NCCN(CC2CCN(CCc3ccc(Cl)c(Cl)c3)CC2)C1=O	none (no result: TPT1 inhibitor, PP1 inh)
Cc1cccc(N2CCN(C(=O)CC(NC(=O)c3ccccc3)c3ccccc3)CC2C)c1 (centres undefined)	PP1 inh 19.8 | PP1 inh confirm inactive | PP5 inh counter inactive
O=C1C(=O)N(C/C=C/c2ccccc2)c2ccccc21	PP1 inh 17.2
O=C(Nc1nnc(-c2ccco2)o1)c1ccc(Cl)s1	PP1 inh 18 | PP1 inh confirm inactive | PP5 inh counter inactive
Cc1ccc(CNC(=O)c2ccc(N3CCC4(CC3)CC(c3ccccc3)=NO4)c(NC(=O)c3c(Cl)cccc3Cl)c2)cc1	none
C(=N\Nc1nc2ccccc2[nH]1)/c1cccc2cccnc12	PP1 inh 18 | PP1 inh confirm inactive | PP5 inh counter inactive
Cc1cc(C)nc(SCc2ccc(C(=O)N/N=C/c3cccc(O)c3O)cc2)n1	PP1 inh 24.7 | PP1 inh confirm 28.4 | PP5 inh counter inactive
CC(C)C[C@@H](CN1CCC[C@@H]1CN1C(=S)NC[C@@H]1Cc1ccc(O)cc1)N1C[C@H](Cc2ccccc2)N(CCc2ccccc2)C1=S	none (no result: TPT1 inhibitor, PP1 inh)
Cc1cccc(NC(=O)CSc2cccc3cccnc23)c1C	none
O=C(O)CN1C(=O)COc2ccc(S(=O)(=O)N3CCCCCC3)cc21	none
CCOC(=O)C1CCN(C(=O)Nc2ccc3nc(-c4ccco4)c(-c4ccco4)nc3c2)CC1	PP1 inh 31.2, NadD block 65.7 | PP1 inh confirm inactive | PP5 inh counter inactive
O=C(CCN1C(=O)C2CCCCC2C1=O)N1CCN(S(=O)(=O)c2ccccc2)CC1 (centres undefined)	PP1 inh 33 | PP1 inh confirm inactive | PP5 inh counter inactive
c1ccc(-c2nnc(-c3ccccn3)nc2NC2CCCCC2)cc1	PP1 inh 21.3 | PP1 inh confirm inactive | PP5 inh counter inactive
Nc1[nH]n2c(=O)c3c(nc2c1N=Nc1ccccc1)CCCC3	PP1 inh 19.8 | PP1 inh confirm 20.7 | PP5 inh counter inactive
CCN(c1ccccc1)S(=O)(=O)c1ccc(C(=O)Nc2nnc(-c3ccco3)o2)cc1	PP1 inh 19.4 | PP1 inh confirm 22.8 | PP5 inh counter inactive
O=C(Nc1ccc(Cl)cc1Cl)c1ccc(-c2ccccc2)cc1	none
COc1cc([N+](=O)[O-])cc(/C=N/NC(=O)C(C)Nc2cccc3ccccc23)c1O (centres undefined)	PP1 inh 22.8, NadD block 48.4 | PP1 inh confirm 33.1 | PP5 inh counter inactive
O=C(OC1CCCC1)c1ccc(Cl)cc1Cl	none (no result: TPT1 inhibitor, PP1 inh)
Cc1ccccc1NC(=O)C1C2CCC(O2)C1C(=O)O (centres undefined)	PP1 inh 51 | PP1 inh confirm 32 | PP5 inh counter 41
COc1cnc(-c2ccccc2)nc1Oc1ccccc1C	none
COc1cc(C2C3CN(C)CC=C3C(C#N)=C(N)C2(C#N)C#N)ccc1OC(C)C (centres undefined)	none
COc1ccc(/C=C/C(=O)N2CCN(S(=O)(=O)c3ccccc3Br)CC2)cc1OC	none (no result: TPT1 inhibitor, PP1 inh)
CCOc1ccc(NC(=O)c2ccc(NC(=O)c3ccc(CN4CCOCC4)cc3)cc2)cc1	PP1 inh 21.6 | PP1 inh confirm 40.8 | PP5 inh counter inactive
COc1cc([N+](=O)[O-])cc(/C=N\NC(=O)C2COc3ccccc3O2)c1O (centres undefined)	PP1 inh 32.3 | PP1 inh confirm 25.9 | PP5 inh counter inactive
O=C(O)CCC(=O)N1CCc2cc(S(=O)(=O)N(CCc3ccccc3)Cc3ccccc3)ccc21	PP1 inh 20 | PP1 inh confirm 15 | PP5 inh counter inactive
COc1ccccc1/C=c1\sc2nc(-c3ccccc3OC)nn2c1=O	none
O=C(N/N=C/c1ccc(O)cc1O)c1ccc(NC(=O)C2CCCCC2)cc1	PP1 inh 50 | PP1 inh confirm 36 | PP5 inh counter inactive
CCOc1ccccc1NC(=O)CSc1nc2nc(-c3cccs3)cc(C(F)(F)F)c2c(=O)[nH]1	PP1 inh 21 | PP1 inh confirm inactive | PP5 inh counter inactive
C=CCn1c(=O)c(C(=O)Nc2ccccc2C(=O)OCC)c(O)c2ccccc21	none
Cc1ccc(-n2c(COc3ccccc3)nnc2SCC(=O)O)cc1	none (no result: TPT1 inhibitor, PP1 inh)
CCOC(=O)CC1(NC(=O)C2CCC(=O)N(CCc3ccccc3)C2)CCCCC1 (centres undefined)	PP1 inh 20 | PP1 inh confirm inactive | PP5 inh counter inactive
COc1cc(/C=C2\C(C)=C(C#N)c3nc(N)c(C#N)c(C)c32)ccc1OCC(=O)O	PP1 inh 30.0 | PP1 inh confirm inactive | PP5 inh counter inactive
Nc1nc(SCC(=O)Nc2ccc([N+](=O)[O-])cc2)[nH]c(=O)c1NC(=O)c1ccc(Br)cc1	PP1 inh 19 | PP1 inh confirm 23 | PP5 inh counter inactive
CN(c1ccccc1)S(=O)(=O)c1ccc(C(=O)Nc2nnc(-c3ccco3)o2)cc1	PP1 inh 22.3 | PP1 inh confirm 20.4 | PP5 inh counter inactive
CCC(=O)N1CCC1(C)C(=O)Nc1cc(OC)ccc1OC (centres undefined)	none (no result: TPT1 inhibitor, PP1 inh)
Cc1occc1-c1nnc(SCC(=O)Nc2nccs2)n1Cc1ccco1	PP1 inh 29.7 | PP1 inh confirm inactive | PP5 inh counter inactive
COc1ccc(CCNS(=O)(=O)c2ccc(-n3cnnn3)cc2)cc1OC	none
CCN(Cc1ccccc1)C(=O)c1oc2ccc(S(=O)(=O)N3CCOCC3)cc2c1C	none
COc1ccc(NC(=O)CN(C)C(=O)c2c(C)nn(-c3ccccc3)c2Cl)cc1	PP1 inh 20 | PP1 inh confirm inactive | PP5 inh counter inactive
CCc1nn2c(=O)cc(COc3ccc(/C=C4\C(=N)N5N=C(CC(C)C)SC5=NC4=O)cc3)nc2s1	none (no result: Rpn11 block, HNF4A DNA FP, NadD block, CSN deneddyl inh)
